Screening results as filed in PubChem BioAssay.
Compounds with a hit are over-represented: about 4.3% of the library has one in this group of screens.
TAAR1 agonist – human TAAR1 agonists, primary screen, Fluo-8 calcium fluorescence, CHO RD-HGA16 cells | vehicle wells 0%, saturating PEA agonist 100% | activation, % at 3 µM | 0.99% of 360,000 active;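 active means activation above the mean activation of all test compounds in the run plus 3 SD, cut at about 38% in these data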
Target sequence (Q96RJ0 whole entry, looked up): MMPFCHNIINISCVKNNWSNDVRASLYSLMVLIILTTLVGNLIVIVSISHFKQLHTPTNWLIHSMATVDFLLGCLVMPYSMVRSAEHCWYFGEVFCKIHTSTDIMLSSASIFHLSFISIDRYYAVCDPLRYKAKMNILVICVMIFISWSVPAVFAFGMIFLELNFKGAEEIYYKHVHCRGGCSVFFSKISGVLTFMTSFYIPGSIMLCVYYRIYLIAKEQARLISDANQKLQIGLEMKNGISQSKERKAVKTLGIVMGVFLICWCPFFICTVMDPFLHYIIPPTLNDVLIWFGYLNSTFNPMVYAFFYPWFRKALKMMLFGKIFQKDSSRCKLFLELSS
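Test system: RD-HGA16 (CHO) cells co-expressing Gα16 and hTAAR1 / Benchmarks: DMSO vehicle as 0%, PEA at EC100 as 100% / Repeats: no replicates (n 1) / Measure: % activation from peak over basal fluorescence ratio, DMSO-to-PEA scaled / Timing: 17-24 h plating, Fluo-8 75 min 37 °C, 30 min RT / Technique: kinetic Fluo-8 calcium fluorescence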
MC4R antag cAMP – MC4R antagonists of cAMP signaling, primary screen, cell-based, TR-FRET, antagonist arm of biased-ligand search | 0.48% of 360,000 active | inhibition, % at 6.5 µM | MC4R-expressing cells, MTII-stimulated cAMP, LANCE TR-FRET;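 active means inhibition above its plate's cutoff, the mean of tested wells on that plate plus 3 SD, cut at about 29% in these data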
Target sequence (P32245 whole entry, looked up): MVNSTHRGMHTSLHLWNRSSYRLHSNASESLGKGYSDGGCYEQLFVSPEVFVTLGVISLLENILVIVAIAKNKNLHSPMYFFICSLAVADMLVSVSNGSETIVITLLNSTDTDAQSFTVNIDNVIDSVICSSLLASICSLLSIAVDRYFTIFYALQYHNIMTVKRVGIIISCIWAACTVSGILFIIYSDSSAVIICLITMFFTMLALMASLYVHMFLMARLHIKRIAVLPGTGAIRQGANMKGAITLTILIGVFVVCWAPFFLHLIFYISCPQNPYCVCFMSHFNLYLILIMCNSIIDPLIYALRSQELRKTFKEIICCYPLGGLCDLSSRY
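Assay system: U2OS-MC4R stable cell line; Also added: Melanotan II; Technique: Eu-cAMP/anti-cAMP TR-FRET, emission 671 nm; Times: 30-min compound, 1-h challenge, 1-h detection, room temperature.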
MC4R ag barr – MC4R agonists recruiting beta-arrestin, primary screen, cell-based, luminescence, agonist arm of biased-ligand search; AID 540308, 2011; activation, % at 8.9 µM; 0.98% of 360,000 active; Melanocortin receptor 4 (Homo sapiens), P32245; U2OS MC4R beta-arrestin complementation; percent of melanotan II response, DMSO zero;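 active means activation above a per-plate cutoff, the mean activation of sample wells on that plate plus 3 SD, cut at about 8% in these data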
Beta2AR agonist – beta2AR agonists driving receptor internalization, primary screen, cell-based, FAP fluorogen, flow cytometry. Am2.2-beta2AR cells. Beta-2 adrenergic receptor (Homo sapiens), P07550. 0.43% of 340,000 active. response, % (concentration not given with the values);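 active means response above a set limit, near 3 SD of response in nonfluorescent compounds, cut at about 42% in these data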
HTR2A ag – mouse Htr2a agonists via beta-arrestin recruitment, primary screen, cell-based, luminescence. 5-hydroxytryptamine receptor 2A (Mus musculus), P35363. CHO-K1 mHTR2A beta-arrestin complementation; percent of 30 µM serotonin response. activation, % at 7.6 µM. 0.66% of 360,000 active. AID 624169, 2012;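 active means activation above a run cutoff, the mean activation of all tested compounds plus 3 SD, cut at about 14% in these data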
TAAR1 antagonist – human TAAR1 antagonists, primary screen, Fluo-8 calcium fluorescence, CHO RD-HGA16 cells. AID 624466, 2012. inhibition, % at 3 µM. 1.5% of 360,000 active. antagonist;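 active means inhibition above a per-plate cutoff, the mean inhibition of test compounds on that plate plus 3 SD, cut at about 49% in these data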
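Test system: RD-HGA16 CHO cells with stable hTAAR1 and Gα16 / Probe or stimulus: EC80 β-phenethylamine stimulus / Times: seeding 17-24 h prior, 75-min 37 °C, 30-min RT dye loading / Detection: Fluo-8 calcium-sensitive fluorescence / Read-out basis: % inhibition scaled between DMSO and EC80 PEA controls / Repeats: singlicate, one well per test compound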
Large screens that a line does not name were inactive.

Cc1ccc2cc3cc(C(=O)N(CC(=O)NC4CCCC4)c4cccc(C)c4C)sc3nc2c1	MC4R antag cAMP 34.0
CN1C(C(=O)N2CCc3ccccc3C2)=CC(c2ccc(F)cc2)=NS1(=O)=O	TAAR1 agonist 42
CC(/C=N/NC(=O)c1cc(-c2ccc(C)o2)[nH]n1)=C\c1ccccc1	MC4R ag barr 9.2
CS(=O)(=O)N1CCN(c2ccccc2NC(=S)NC(=O)c2ccccc2[N+](=O)[O-])CC1	TAAR1 antagonist 54
COC(=O)c1cc(OC)c(OC)cc1NC(=O)c1cc(C(C)(C)C)oc1C	none
O=C(CSc1nc(-c2ccccc2)cc(C(F)(F)F)n1)NCc1cccs1	none (no result: MC4R antag cAMP, MC4R ag barr, HTR2A ag)
CC(C)(C)NC(=O)CSc1nc(-c2ccccc2)c(-c2ccccc2)[nH]1	MC4R ag barr 8.8
O=C(Cn1c2[n+](c3ccc(C(F)(F)F)cc31)CCCCC2)Nc1ccc(Br)cc1	MC4R antag cAMP 30 (no result: TAAR1 agonist, TAAR1 antagonist)
CCCN1CCc2c(sc(NC(=O)C3CCN(S(=O)(=O)c4cccs4)CC3)c2C(N)=O)C1	none
N#CC1=C(N)Oc2cc(N)ccc2C1c1cccnc1 (configuration not stated)	none
Cc1ccc(C(=O)C(c2ccccc2)N2Cc3ccccc3C2=N)cc1 (configuration not stated)	Beta2AR agonist 81 (no result: TAAR1 agonist, TAAR1 antagonist)
Cc1c(Cc2ccccc2)c(=O)oc2c(C)c(OCC(=O)NCc3ccccn3)ccc12	Beta2AR agonist 45
CN1C(C(=O)NCc2cccc(Br)c2)CC2Cn3c(nc4cc(Cl)c(Cl)cc43)C21 (configuration not stated)	none
Cc1c(Cl)cccc1NC(=O)Cn1cccc1	none
CCCNC(=O)COc1ccc(S(=O)(=O)Nc2ccc(C)cc2)cc1	TAAR1 agonist 39.6
Cc1cccc(N2C(=O)CS/C2=N\NC(=O)c2cccnc2)c1C	none
Nc1nc(Cn2nnc(-c3ccccc3F)n2)nc(N2CCOCC2)n1	Beta2AR agonist 51.6
Cc1ccccc1Nc1nc(NCc2ccco2)c2ccccc2n1	none
OC(CN(c1ccccc1)c1ccccc1)Cn1cnc2ccccc21 (configuration not stated)	TAAR1 antagonist 57
O=C(c1ccco1)N1CCCC(c2nc3c(nnn3Cc3ccccc3)c(=O)[nH]2)C1 (configuration not stated)	none
O=C(CCl)N=c1sccn1Cc1ccc(Cl)cc1Cl	MC4R ag barr 12, Beta2AR agonist 67
Cc1ccc(NS(=O)(=O)c2ccc(C(=O)NCC3CCCO3)cc2)cc1 (configuration not stated)	TAAR1 agonist 39.6
COc1ccc(CNC(=O)c2ccc3c(c2)NC(=O)C(C)S3)cc1 (configuration not stated)	none
O=C(NC1CCCC1)C(c1ccccc1)N(Cc1ccc2c(c1)OCO2)C(=O)Cc1cccs1 (configuration not stated)	TAAR1 antagonist 51
Cc1ccc2nc3cc([N+](=O)[O-])cc([N+](=O)[O-])c3cc2c1	Beta2AR agonist 59
O=C(NC1CCCCCC1)C1CCCN1S(=O)(=O)c1cccc2cccnc12 (configuration not stated)	none
CC(=O)c1ccc(OCCCC(=O)Nc2cc(Cl)ccc2-n2cncn2)cc1	none
COc1cccc(-c2c(C(=O)N/N=C/c3cccs3)nnn2-c2nonc2N)c1	none (no result: TAAR1 agonist, TAAR1 antagonist)
O=C(CSCC(=O)NCc1ccco1)NCc1ccco1	none
O=C(O)c1cccc(S(=O)(=O)N2CCN(S(=O)(=O)c3ccc4ccccc4c3)CC2)c1	none
O=C(CSc1ccc(Cl)cc1)Nc1ccc(-c2nc3ccccc3[nH]2)cc1	MC4R ag barr 10.2
Cc1ccc(-n2nnc3c(=O)oc4ccccc4c32)cc1	MC4R antag cAMP 46
Cc1ccc(S(=O)(=O)c2ccc(C)cc2)cc1	none
O=C(CN1C(=O)C2CC=CCC2C1=O)Nc1nc(-c2ccc(F)cc2)cs1 (configuration not stated)	TAAR1 antagonist 51.1
COc1ccc(NC(=O)NCc2ccc3c(c2)OCO3)cc1	none
CCCN1C(=O)c2cc(C(=O)Nc3cccc(C(C)=O)c3)ccc2C1Nc1cccc(C(C)=O)c1 (configuration not stated)	TAAR1 antagonist 74
COc1cc(/C=N/Nc2ccc(S(N)(=O)=O)cc2[N+](=O)[O-])cc(OC)c1O	none
CCN1C/C(=C\c2cccc([N+](=O)[O-])c2)C(=O)/C(=C/c2cccc([N+](=O)[O-])c2)C1	Beta2AR agonist 85
CC(=O)n1cc(CO)c2ccccc21	none
Cc1cccn2c(=O)c3cc(C(=O)NC4CCCC4)c(=N)n(Cc4ccc(F)cc4)c3nc12	Beta2AR agonist 103
CCC1(CC)Cc2ccccc2-c2[nH]c(=S)[nH]c(=O)c21	none
O=C1/C(=C/c2cccc([N+](=O)[O-])c2)CCc2ccccc21	none
COc1ccc(C(N)c2csc(Nc3cc(Oc4ccccc4)ncn3)n2)cc1 (configuration not stated)	TAAR1 agonist 38.0 (no result: Beta2AR agonist)
O=C(Nc1nccs1)C1CCCN(S(=O)(=O)c2cccc3cccnc23)C1 (configuration not stated)	TAAR1 antagonist 50
CC1(C)OC(=O)NC1c1ccccc1 (configuration not stated)	none (no result: Beta2AR agonist)
COc1ccc(/C=N/NC(=O)c2nnn(-c3nonc3N)c2-c2cccs2)cc1OC	none
O=C(NC1CCCCC1)c1cccc2c1C(=O)c1ccc(N3CCCC3)cc1S2(=O)=O	TAAR1 antagonist 59
Cc1cc(Br)cc2c1N(C)C(=O)C2(c1ccc(O)cc1)c1ccc(O)cc1	none
Cc1ccc(-c2cc(C(=O)NCc3ccccn3)c3ccccc3n2)cc1C	none
